For orientation: Emax means the size of the effect at its maximum, as opposed to the concentration needed. The EC50 is the concentration at which the effect is half-maximal.

Consider 9 compounds from ChEMBL document CHEMBL3102768, “Synthesis, biological evaluation and SAR of 3-benzoates of ingenol for treatment of actinic keratosis and non-melanoma skin cancer” (Bioorg Med Chem Lett, 2014).

Each structure is given as a SMILES string.

The subject of one data set is HeLa. The data set is described as follows: Induction of necrosis in human HeLa cells assessed as remaining metabolic activity after 30 mins by resazurin dye-based assay. Format: functional. Conditions: 0.5 h, read-out: LC50 (the source's name). In short, it runs like this: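 HeLa cells were exposed to increasing concentrations up to 400 µM for 30 min at 37 °C. Metabolic activity was then measured with a resazurin-based dye (PrestoBlue). LC50 is the concentration giving 50% loss of metabolic activity.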
A general note: Alamar Blue is a resazurin reagent that responds to reducing activity.

Data set [1] deals with Keratinocyte. The data set is described as follows: Induction of proimflammatory activity in human primary epidermal keratinocytes assessed as TNFalpha release after 6 hrs relative to ingenol 3-angelate. Format: functional. In a few lines: (§1)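 Adult log-phase primary epidermal keratinocytes were seeded at 10,000 cells/well. Cells were incubated with titrated compound for 6 h at 37 °C in 5% CO2. Secreted TNFα was measured by Meso Scale 4-spot cytokine plates. EC50 and Emax were referenced to the maximal response of ingenol 3-angelate.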

Data set [2] is described as follows: Chemical stability of the compound in aqueous buffer with less than 30% organic solvent assessed as compound recovery at pH 7.4 measured over 16 hrs by HPLC analysis. The following applies: read-out: Drug recovery. Format: physicochemical. In a few lines:
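A DMSO stock was diluted into pre-heated (37 °C) aqueous buffer pH 7.4 to ≤30% v/v organic content. The solution was held at 37 °C in the HPLC autosampler and injected within 5 min, then repeatedly over 16 h. Recovery was taken from the decrease in compound peak area, with UV detection normally at 270 nm.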

The nature of data set [3]: Immunostimulatory activity in polymorphonuclear leukocytes (unknown origin) assessed as induction of oxidative burst after 40 mins by fluorescence assay relative to ingenol 3-angelate. Format: functional. In a few lines: (§2)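 PMN were isolated from fresh buffy coats. Cells were incubated 40 min at ambient temperature with titrated compound (top concentration 10 µM) pre-mixed with hydroethidine. Respiratory burst was read as fluorescence at ex 485/em 579 nm. EC50 is the concentration giving 50% of the maximum effect of ingenol 3-angelate; Emax is the maximal response relative to it.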

Data set [4] in a line: Immunostimulatory activity in polymorphonuclear leukocytes (unknown origin) assessed as induction of oxidative burst after 40 mins by fluorescence assay. The format is functional, cell-based. In a few lines:
as §2

Data set [5] concerns Keratinocyte. Kind of data set: Induction of proimflammatory activity in human primary epidermal keratinocytes assessed as IL-8 release after 6 hrs relative to ingenol 3-angelate. The format is functional. In short, it runs like this:
(§3)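 Adult log-phase primary epidermal keratinocytes were seeded at 10,000 cells/well. Cells were incubated with titrated compound for 6 h at 37 °C in 5% CO2. Secreted IL8 was measured by Meso Scale 4-spot cytokine plates or by HTRF. EC50 and Emax were referenced to the maximal response of ingenol 3-angelate.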

In data set [6] the test system is Keratinocyte. Kind of data set: Induction of proimflammatory activity in human primary epidermal keratinocytes assessed as IL-8 release after 6 hrs. Format: functional, cell-based. In short, it runs like this: as §3
For data set [7], the system named is Keratinocyte. Kind of data set: Induction of proimflammatory activity in human primary epidermal keratinocytes assessed as TNFalpha release after 6 hrs. The format is functional, cell-based. In short, it runs like this: as §1

On to `CC1=C[C@]23C(=O)[C@@H](C=C(CO)[C@@H](O)[C@]2(O)[C@H]1OC(=O)c1c(C)cccc1NCc1ccccc1)[C@H]1[C@@H](C[C@H]3C)C1(C)C`, for which the CC50 in the data set with HeLa was determined as 187000 nM. The Emax was determined as 126% with Keratinocyte [1], 103% in data set [3] and 122% in the data set on Keratinocyte [5]. Further, the remaining at 16 h in data set [2] was more than 95%. For the same compound, the figures for the EC50 (in data set [4]; in the data set on Keratinocyte [6]; in the data set with Keratinocyte [7]) were 42 nM, 3.8 nM and 7.6 nM, respectively.

As for `COc1cccc(NCc2ccccc2)c1C(=O)O[C@H]1C(C)=C[C@]23C(=O)[C@@H](C=C(CO)[C@@H](O)[C@]12O)[C@H]1[C@@H](C[C@H]3C)C1(C)C`, the CC50 with HeLa worked out at 400000 nM. The Emax was 120% in the data set with Keratinocyte [1], 112% in data set [3] and 117% with Keratinocyte [5]. Moreover, the remaining at 16 h in data set [2] is more than 95%. Also, the EC50 is 23 nM in data set [4], 6.6 nM in the data set on Keratinocyte [6] and 19 nM in the data set with Keratinocyte [7].

Take `CC1=C[C@]23C(=O)[C@@H](C=C(CO)[C@@H](O)[C@]2(O)[C@H]1OC(=O)c1ccccc1OC(C)C)[C@H]1[C@@H](C[C@H]3C)C1(C)C`: the CC50 with HeLa is 192000 nM. The values for the Emax (with Keratinocyte [1]; in data set [3]; with Keratinocyte [5]) were 101%, 113% and 105%, respectively. The remaining at 16 h in data set [2] stood at 65%. Moreover, the EC50 in data set [4] is 8.7 nM; in the data set on Keratinocyte [6] it was 2.7 nM; in the data set on Keratinocyte [7], 4 nM.

Turning to `CC1=C[C@]23C(=O)[C@@H](C=C(CO)[C@@H](O)[C@]2(O)[C@H]1OC(=O)c1ccccc1N)[C@H]1[C@@H](C[C@H]3C)C1(C)C`, the CC50 in the data set on HeLa came out at 199000 nM. In addition, the Emax in the data set with Keratinocyte [1] is 112%; in data set [3], 116%; in the data set with Keratinocyte [5] it was 101%. Also, the remaining at 16 h in data set [2] was 58%. Moreover, the EC50 amounted to 15 nM in data set [4], 3.4 nM in the data set on Keratinocyte [6] and 5.5 nM in the data set with Keratinocyte [7].

`CCCCCCCCCCCCNc1ccccc1C(=O)O[C@H]1C(C)=C[C@]23C(=O)[C@@H](C=C(CO)[C@@H](O)[C@]12O)[C@H]1[C@@H](C[C@H]3C)C1(C)C`: in the data set with HeLa, the CC50 turned out to be 400000 nM. Also, the Emax in the data set on Keratinocyte [1] was found to be 150%; in data set [3] it was 78%; in the data set on Keratinocyte [5] it was 111%. Besides, the values for the EC50 (in data set [4]; in the data set on Keratinocyte [6]; in the data set with Keratinocyte [7]) were 25 nM, 16 nM and 14 nM, respectively.

`CCCCCCCCCCCCCCCCNc1ccccc1C(=O)O[C@H]1C(C)=C[C@]23C(=O)[C@@H](C=C(CO)[C@@H](O)[C@]12O)[C@H]1[C@@H](C[C@H]3C)C1(C)C`: the Emax turned out to be 120% in the data set with Keratinocyte [1], 94% in data set [3] and 125% in the data set on Keratinocyte [5]. For the same compound, the remaining at 16 h in data set [2] was determined as 90%. Besides, the EC50 stood at 1340 nM in data set [4], 61 nM in the data set with Keratinocyte [6] and 200 nM in the data set with Keratinocyte [7].

As to `COc1cccc(N)c1C(=O)O[C@H]1C(C)=C[C@]23C(=O)[C@@H](C=C(CO)[C@@H](O)[C@]12O)[C@H]1[C@@H](C[C@H]3C)C1(C)C`, the Emax with Keratinocyte [1] was determined as 83%; in data set [3], 109%; in the data set with Keratinocyte [5] it was 111%. Moreover, the remaining at 16 h in data set [2] was more than 95%. For the same compound, the results for the EC50 (in data set [4]; with Keratinocyte [6]; in the data set on Keratinocyte [7]) were 25 nM, 41 nM and 108 nM, respectively.

In the case of `CC1=C[C@]23C(=O)[C@@H](C=C(CO)[C@@H](O)[C@]2(O)[C@H]1OC(=O)c1c(N)cccc1F)[C@H]1[C@@H](C[C@H]3C)C1(C)C`, the CC50 with HeLa was determined as 201000 nM. The Emax in the data set with Keratinocyte [1] was 104%; in data set [3], 133%; in the data set on Keratinocyte [5], 104%. In addition, in data set [2], the remaining at 16 h was determined as 66%. Moreover, the EC50 came out at 12 nM in data set [4], 8.6 nM in the data set with Keratinocyte [6] and 10 nM with Keratinocyte [7].

`C/C=C(/C)C(=O)O[C@H]1C(C)=C[C@]23C(=O)[C@@H](C=C(CO)[C@@H](O)[C@]12O)[C@H]1[C@@H](C[C@H]3C)C1(C)C` [INGENOL MEBUTATE]: in the data set on HeLa, the CC50 came out at 230000 nM. For the same compound, the EC50 in data set [4] amounted to 8.7 nM.
